Test results as given in ChEMBL document CHEMBL1154300, “Monoterpenoid indole alkaloids from Alstonia yunnanensis” (J Nat Prod, 2009).

Experiments:
[1] = target: Prostaglandin G/H synthase 1 (Homo sapiens) (UniProt P23219); conditions: at 100 µM
[2] = target: T1, Polyunsaturated fatty acid 5-lipoxygenase (Homo sapiens) (UniProt P09917); assay: Inhibition of 5-LOX at 100 uM after 5 mins
T1 sequence (whole entry): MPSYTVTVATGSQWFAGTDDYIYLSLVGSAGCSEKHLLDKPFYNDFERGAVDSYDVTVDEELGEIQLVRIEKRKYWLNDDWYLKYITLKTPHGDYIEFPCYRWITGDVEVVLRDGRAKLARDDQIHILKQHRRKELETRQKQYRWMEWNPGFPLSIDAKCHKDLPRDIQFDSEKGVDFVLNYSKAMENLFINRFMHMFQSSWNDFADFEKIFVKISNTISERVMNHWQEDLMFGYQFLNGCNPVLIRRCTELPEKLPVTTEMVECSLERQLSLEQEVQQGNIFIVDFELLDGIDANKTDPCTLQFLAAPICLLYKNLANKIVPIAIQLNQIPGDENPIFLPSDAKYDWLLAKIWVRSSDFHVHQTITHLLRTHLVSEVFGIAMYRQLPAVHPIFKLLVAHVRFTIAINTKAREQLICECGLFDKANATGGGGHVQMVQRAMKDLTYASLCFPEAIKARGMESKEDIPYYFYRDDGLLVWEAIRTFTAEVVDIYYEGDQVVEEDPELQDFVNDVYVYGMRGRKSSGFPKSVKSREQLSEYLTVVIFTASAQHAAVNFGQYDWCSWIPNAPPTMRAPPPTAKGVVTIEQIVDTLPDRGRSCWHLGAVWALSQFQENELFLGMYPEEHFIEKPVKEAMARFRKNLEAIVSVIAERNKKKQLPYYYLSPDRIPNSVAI
Summary of the method: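 Tested in an anti-inflammatory panel against Cox-1, Cox-2 and 5-Lox.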

PANC-1 = assay: Cytotoxicity against human PANC1 cells after 48 hrs by MTT assay; format: functional, cell-based; conditions: PANC-1, 48 h
HL-60 = assay: Cytotoxicity against human HL60 cells after 48 hrs by MTT assay; format: functional, cell-based; conditions: HL-60, 48 h

Sequence of Prostaglandin G/H synthase 1 (Homo sapiens) (P23219 whole entry): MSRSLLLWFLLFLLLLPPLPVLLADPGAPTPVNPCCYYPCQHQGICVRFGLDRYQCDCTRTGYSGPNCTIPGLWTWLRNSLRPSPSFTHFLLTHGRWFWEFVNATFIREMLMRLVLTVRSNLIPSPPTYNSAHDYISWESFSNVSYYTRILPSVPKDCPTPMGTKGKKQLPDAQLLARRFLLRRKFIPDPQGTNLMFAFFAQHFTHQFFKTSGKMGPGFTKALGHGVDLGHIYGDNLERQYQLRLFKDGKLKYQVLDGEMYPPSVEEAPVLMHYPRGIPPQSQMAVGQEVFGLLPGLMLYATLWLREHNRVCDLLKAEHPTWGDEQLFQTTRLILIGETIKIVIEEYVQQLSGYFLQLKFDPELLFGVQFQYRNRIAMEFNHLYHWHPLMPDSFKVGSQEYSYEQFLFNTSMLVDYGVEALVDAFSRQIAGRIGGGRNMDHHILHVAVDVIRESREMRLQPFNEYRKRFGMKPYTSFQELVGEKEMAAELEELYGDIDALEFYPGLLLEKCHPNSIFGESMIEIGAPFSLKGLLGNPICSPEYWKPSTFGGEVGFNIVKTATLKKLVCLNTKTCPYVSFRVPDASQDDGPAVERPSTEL

Structure (SMILES) | inhibition [1] | inhibition [2] | IC50 (PANC-1) | IC50 (HL-60)
CC(=O)OC1C2C3C[C@H]4C5=[N+]([O-])c6ccccc6[C@]51C[C@@H]2[N+]4([O-])[C@@H](C)[C@@H]3C(=O)O (some centres not stated) [ALSTOYUNINE D] | 39.3% | < 0% | > 40 µM | > 40 µM
COC(C)[C@H]1C2C[C@H]3C4=Nc5ccccc5[C@]45C[C@@H](C2C5OC(C)=O)N3[C@@H]1O (some centres not stated) [ALSTOYUNINE F] | 39.8% | 61.8% | 21.7 µM | 3.89 µM
CC(=O)OC1C2C3C[C@H]4C5=[N+](C)c6ccccc6[C@]51C[C@@H]2[N+]4([O-])[C@@H](C)[C@@H]3C(=O)[O-] (some centres not stated) | 45% | < 0% | > 40 µM | > 40 µM
CO[C@@H]1O[C@@H](O)[C@@H]2C3C[C@H]4c5[nH]c6ccccc6c5C[C@@H]2N4[C@@H](C)[C@H]31 [ALSTOYUNINE A] | 27.8% | 38.4% | > 40 µM | > 40 µM
CC[C@@]12CC(C(=O)OC)=C3Nc4cc(OC)ccc4[C@@]34CCN(C[C@@H](Cl)[C@@H]1O)[C@@H]24 [ALSTOYUNINE H] | < 0% | 0.84% | > 40 µM | > 40 µM
CC[C@@]12CC(C(=O)OC)=C3Nc4cc(OC)ccc4[C@@]34CCN(C(=O)[C@@H]3O[C@@H]31)[C@@H]24 [ALSTOYUNINE G] | 37.2% | < 0% | > 40 µM | > 40 µM
C/C=C1/C[N+]2([O-])[C@H]3CC1C1C(OC(C)=O)[C@@]4(C[C@@H]12)C3=Nc1ccccc14 (some centres not stated) [ALSTOYUNINE E] | 41.8% | 77.2% | > 40 µM | > 40 µM
CO[C@@H]1O[C@@H](O)[C@H]2C3C[C@H]4c5[nH]c6ccccc6c5C[C@@H]([C@@H]31)N4[C@H]2C [ALSTOYUNINE B] | 26.8% | 33.5% | > 40 µM | > 40 µM
